Measured values: ChEMBL document CHEMBL4706495, “A novel class of small molecule inhibitors with radioprotective properties” (Eur J Med Chem, 2020)

Legend:
Jurkat [1] = assay: Cytotoxicity against human Jurkat cells assessed as cell viability at 10 uM measured after 48 hrs by WST-1 assay relative to control; format: functional; conditions: read-out: Activity
How it was run: (§1)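 Ten-line human panel (9 cancer, 1 non-cancerous). Cells were seeded at a pre-established optimal density (500–30 × 10³ per well) and settled overnight. Compounds came from 10 mM DMSO stocks and were tested at two concentrations. WST-1 readout followed the manufacturer's protocol at the end of cultivation. Viability is expressed as % of untreated control cells, mean of three independent experiments.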

MOLT-4 [2] = assay: Cytotoxicity against human MOLT-4 cells assessed as cell viability at 10 uM measured after 48 hrs by WST-1 assay relative to control; format: functional; conditions: read-out: Activity; how it was run: as §1
A549 [3] = assay: Cytotoxicity against human A549 cells assessed as cell viability at 10 uM measured after 48 hrs by WST-1 assay relative to control; format: functional; conditions: read-out: Activity; how it was run: as §1
HT-29 [4] = assay: Cytotoxicity against human HT-29 cells assessed as cell viability at 10 uM measured after 48 hrs by WST-1 assay relative to control; format: functional; conditions: read-out: Activity; how it was run: as §1
PANC-1 [5] = assay: Cytotoxicity against human PANC-1 cells assessed as cell viability at 10 uM measured after 48 hrs by WST-1 assay relative to control; format: functional; conditions: read-out: Activity; how it was run: as §1
A2780 [6] = assay: Cytotoxicity against human A2780 cells assessed as cell viability at 10 uM measured after 48 hrs by WST-1 assay relative to control; format: functional; conditions: read-out: Activity; how it was run: as §1
HeLa [7] = assay: Cytotoxicity against human HeLa cells assessed as cell viability at 10 uM measured after 48 hrs by WST-1 assay relative to control; format: functional; conditions: read-out: Activity; how it was run: as §1
MCF7 [8] = assay: Cytotoxicity against human MCF7 cells assessed as cell viability at 10 uM measured after 48 hrs by WST-1 assay relative to control; format: functional; conditions: read-out: Activity; how it was run: as §1
SAOS-2 [9] = assay: Cytotoxicity against human SAOS-2 cells assessed as cell viability at 10 uM measured after 48 hrs by WST-1 assay relative to control; format: functional; conditions: read-out: Activity; how it was run: as §1
[10] = Cytotoxicity against human MRC5 cells assessed as cell viability at 10 uM measured after 48 hrs by WST-1 assay relative to control; format: cell-based; conditions: read-out: Activity; how it was run: as §1
Jurkat [11] = assay: Cytotoxicity against human Jurkat cells assessed as cell viability at 100 uM measured after 48 hrs by WST-1 assay relative to control; format: functional; conditions: read-out: Activity; how it was run: as §1
MOLT-4 [12] = assay: Cytotoxicity against human MOLT-4 cells assessed as cell viability at 100 uM measured after 48 hrs by WST-1 assay relative to control; format: functional; conditions: read-out: Activity; how it was run: as §1
A549 [13] = assay: Cytotoxicity against human A549 cells assessed as cell viability at 100 uM measured after 48 hrs by WST-1 assay relative to control; format: functional; conditions: read-out: Activity; how it was run: as §1
HT-29 [14] = assay: Cytotoxicity against human HT-29 cells assessed as cell viability at 100 uM measured after 48 hrs by WST-1 assay relative to control; format: functional; conditions: read-out: Activity; how it was run: as §1
PANC-1 [15] = assay: Cytotoxicity against human PANC-1 cells assessed as cell viability at 100 uM measured after 48 hrs by WST-1 assay relative to control; format: functional; conditions: read-out: Activity; how it was run: as §1
A2780 [16] = assay: Cytotoxicity against human A2780 cells assessed as cell viability at 100 uM measured after 48 hrs by WST-1 assay relative to control; format: functional; conditions: read-out: Activity; how it was run: as §1
HeLa [17] = assay: Cytotoxicity against human HeLa cells assessed as cell viability at 100 uM measured after 48 hrs by WST-1 assay relative to control; format: functional; conditions: read-out: Activity; how it was run: as §1
MCF7 [18] = assay: Cytotoxicity against human MCF7 cells assessed as cell viability at 100 uM measured after 48 hrs by WST-1 assay relative to control; format: functional; conditions: read-out: Activity; how it was run: as §1
SAOS-2 [19] = assay: Cytotoxicity against human SAOS-2 cells assessed as cell viability at 100 uM measured after 48 hrs by WST-1 assay relative to control; format: functional; conditions: read-out: Activity; how it was run: as §1
[20] = Cytotoxicity against human MRC5 cells assessed as cell viability at 100 uM measured after 48 hrs by WST-1 assay relative to control; format: cell-based; conditions: read-out: Activity; how it was run: as §1
A549 [21] = assay: Cytotoxicity against human A549 cells assessed as reduction in cell viability incubated for 24 hrs by MTT assay; format: functional, cell-based; conditions: A549, 24 h
How it was run: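 A-549 cells in DMEM with 10% FBS and 1% penicillin-streptomycin were attached overnight. Compounds were prepared in PBS and serially diluted in DMEM, then incubated 24 h. Viability was read by colorimetric MTT reduction against an untreated control on each plate (100%). IC50 came from four-parameter nonlinear regression of the log concentration-response curve, mean ± SEM. MTC is the highest concentration not differing from control (t-test).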

A549 [22] = assay: Cytotoxicity against human A549 cells assessed as maximum tolerated concentration incubated for 24 hrs by MTT assay; format: functional
How it was run: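 A-549 cells in DMEM with 10% FBS and 1% penicillin-streptomycin, left to attach overnight. Compounds made up in PBS, serially diluted in DMEM, incubated 24 h, then viability read by MTT reduction against untreated controls on each plate. MTC taken as the highest concentration showing no significant difference from non-treated control (t-test).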

MOLT-4 [23] = assay: Radioprotective activity against gamma irradiation-induced apoptosis in human MOLT-4 cells assessed as viable cells at 100 uM pretreated with compound for 1 hr followed by gamma irradiation and measured after 24 hrs by annexinV/propidium iodide staining based flow cytometry (reference value: 40 %); format: functional; conditions: MOLT-4, light or radiation study, time 25 hrs, read-out: Activity
[24] = Toxicity in C57Bl/6 mouse assessed as mouth death at 100 mg/kg, ip measured after 30 days; format: organism-based; conditions: in vivo, 720 h, time 30 day
How it was run: (§2)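 Safety in C57Bl/6 mice (27 ± 3 g) given a single 100 mg/kg i.p. injection without irradiation. Deaths, adverse effects and body weight followed over 30 days against an untreated control group. Weight reported as change from day 0.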

[25] = Toxicity in C57Bl/6 mouse assessed as adverse effects at 100 mg/kg, ip measured after 30 days; format: organism-based; conditions: in vivo, 720 h, time 30 day; how it was run: as §2
[26] = Toxicity in C57Bl/6 mouse assessed as average body weight at 100 mg/kg, ip and measured immediately (reference value: 26.3 +/- 2.4 g); format: organism-based; conditions: in vivo
[27] = Toxicity in C57Bl/6 mouse assessed as average body weight at 100 mg/kg, ip measured after 30 days (reference value: 27 +/ 3.2 g); format: organism-based; conditions: in vivo, 720 h, time 30 day
[28] = Toxicity in C57Bl/6 mouse assessed as change in body weight at 100 mg/kg, ip measured after 30 days (reference value: 103 +/- 12 %); format: organism-based; conditions: in vivo, 720 h, time 30 day
Mus musculus [29] = assay: Radioprotective activity in C57Bl/6 mouse assessed as median survival time at 100 mg/kg, ip administered 5 min prior to gamma-irradation at 8.5 Gy and measured after 30 days (reference value: 12 days); format: functional
Mus musculus [30] = assay: Radioprotective activity in C57Bl/6 mouse assessed as average body weight at 100 mg/kg, ip administered 5 min prior to gamma-irradation at 8.5 Gy and measured immediately (reference value: 25.4 +/- 2.6 g); format: functional
[31] = Immuno-toxicity in C57Bl/6 mouse assessed as decrease in absolute number of lymphocytes at 100 mg/kg, ip measured after 7 to 12 days post-treatment by flow cytometry; format: organism-based; conditions: in vivo, time 7-12 day
Jurkat [32] = assay: Cytotoxicity against human Jurkat cells assessed as cell viability at 1 uM measured after 48 hrs by WST-1 assay relative to control; format: functional; conditions: read-out: Activity
MOLT-4 [33] = assay: Cytotoxicity against human MOLT-4 cells assessed as cell viability at 1 uM measured after 48 hrs by WST-1 assay relative to control; format: functional; conditions: read-out: Activity
A549 [34] = assay: Cytotoxicity against human A549 cells assessed as cell viability at 1 uM measured after 48 hrs by WST-1 assay relative to control; format: functional; conditions: read-out: Activity
HT-29 [35] = assay: Cytotoxicity against human HT-29 cells assessed as cell viability at 1 uM measured after 48 hrs by WST-1 assay relative to control; format: functional; conditions: read-out: Activity
PANC-1 [36] = assay: Cytotoxicity against human PANC-1 cells assessed as cell viability at 1 uM measured after 48 hrs by WST-1 assay relative to control; format: functional; conditions: read-out: Activity
A2780 [37] = assay: Cytotoxicity against human A2780 cells assessed as cell viability at 1 uM measured after 48 hrs by WST-1 assay relative to control; format: functional; conditions: read-out: Activity
HeLa [38] = assay: Cytotoxicity against human HeLa cells assessed as cell viability at 1 uM measured after 48 hrs by WST-1 assay relative to control; format: functional; conditions: read-out: Activity
MCF7 [39] = assay: Cytotoxicity against human MCF7 cells assessed as cell viability at 1 uM measured after 48 hrs by WST-1 assay relative to control; format: functional; conditions: read-out: Activity
SAOS-2 [40] = assay: Cytotoxicity against human SAOS-2 cells assessed as cell viability at 1 uM measured after 48 hrs by WST-1 assay relative to control; format: functional; conditions: read-out: Activity
[41] = Cytotoxicity against human MRC5 cells assessed as cell viability at 1 uM measured after 48 hrs by WST-1 assay relative to control; format: cell-based; conditions: read-out: Activity

SMILES: Cc1ccccc1OCC(O)CN1CCN(CCO)CC1 (stereo unspecified)
- viability at 10 µM (Jurkat [1]): 106%
- viability at 10 µM (MOLT-4 [2]): 104%
- viability at 10 µM (A549 [3]): 95%
- viability at 10 µM (HT-29 [4]): 98%
- viability at 10 µM (PANC-1 [5]): 102%
- viability at 10 µM (A2780 [6]): 101%
- viability at 10 µM (HeLa [7]): 102%
- viability at 10 µM (MCF7 [8]): 103%
- viability at 10 µM (SAOS-2 [9]): 103%
- viability at 48 h, 10 µM [10]: 97%
- viability at 100 µM (Jurkat [11]): 92%
- viability at 100 µM (MOLT-4 [12]): 86%
- viability at 100 µM (A549 [13]): 114%
- viability at 100 µM (HT-29 [14]): 151%
- viability at 100 µM (PANC-1 [15]): 116%
- viability at 100 µM (A2780 [16]): 79%
- viability at 100 µM (HeLa [17]): 96%
- viability at 100 µM (MCF7 [18]): 95%
- viability at 100 µM (SAOS-2 [19]): 84%
- viability at 48 h, 100 µM [20]: 104%
- IC50 (A549 [21]): 3.4 mM
- MTD (A549 [22]): 0.39 mM
- viability at 100 µM (MOLT-4 [23]): 62%
- Activity [24]: Non-Toxic
- Activity [25]: Non-Toxic
- Activity [26]: 26.2 g
- Activity [27]: 27.2 g
- Activity [28]: 104%
- MST (Mus musculus [29]): 7 days
- Activity (Mus musculus [30]): 27.3 g
- Activity [31]: Toxic

SMILES: COc1cccc2c1C(=O)c1c(O)c3c(c(O)c1C2=O)C[C@@](O)(C(=O)CO)C[C@@H]3O[C@H]1C[C@H](N)[C@H](O)[C@H](C)O1 [DOXORUBICIN]
- viability at 1 µM (Jurkat [32]): 2%
- viability at 1 µM (MOLT-4 [33]): 1%
- viability at 1 µM (A549 [34]): 42%
- viability at 1 µM (HT-29 [35]): 55%
- viability at 1 µM (PANC-1 [36]): 78%
- viability at 1 µM (A2780 [37]): 8%
- viability at 1 µM (HeLa [38]): 76%
- viability at 1 µM (MCF7 [39]): 32%
- viability at 1 µM (SAOS-2 [40]): 22%
- viability at 48 h, 1 µM [41]: 22%
